Data as given in ChEMBL document CHEMBL3580602, “Iminolactones from Schizophyllum commune” (J Nat Prod, 2015).
pIC50: −log10 of the molar value. Calls of active or inactive are those of the source. The rule behind the calls is not given here.

Columns and labels:
PC-3 [1] = experiment: Cytotoxicity against human PC3 cells assessed as growth inhibition after 48 hrs by sulforhodamine B assay; assay type: functional, cell-based; conditions: PC-3, 48 h
Summary of the method: (§1)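 Cancer lines sourced from the National Cancer Institute and run in a high-flux anticancer screen. Cells were exposed to the test compound over a range of concentrations at 37 °C for 48 h. IC50 is reported as the mean of four experiments, with thapsigargin, methotrexate and paclitaxel as positive controls.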

[2] = Cytotoxicity against human MCF10A cells assessed as growth inhibition at 1230 uM relative to control; assay type: cell-based, MCF-10A; conditions: read-out: GI
[3] = Cytotoxicity against mouse McCoy cells assessed as growth inhibition; assay type: cell-based
[4] = Cytotoxicity against mouse McCoy cells assessed as growth inhibition at 1230 uM relative to control; assay type: cell-based; conditions: read-out: GI
MCF7 [5] = experiment: Cytotoxicity against human MCF7 cells assessed as growth inhibition after 48 hrs by sulforhodamine B assay; assay type: functional, cell-based; conditions: MCF7, 48 h; summary of the method: as §1
EL4 [6] = experiment: Cytotoxicity against mouse EL4 cells assessed as growth inhibition after 48 hrs by sulforhodamine B assay; assay type: functional, cell-based; conditions: EL4, 48 h; summary of the method: as §1
[7] = Cytotoxicity against human MCF10A cells assessed as growth inhibition; assay type: cell-based; conditions: MCF-10A
[8] = Cytotoxicity against human MCF10A cells up to 200 uM; assay type: cell-based; conditions: mcf-10a
MCF7 [9] = experiment: Cytotoxicity against human MCF7 cells up to 200 uM after 48 hrs by sulforhodamine B assay; assay type: functional, cell-based; summary of the method: as §1
[10] = Cytotoxicity against mouse McCoy cells up to 200 uM; assay type: cell-based
PC-3 [11] = experiment: Cytotoxicity against human PC3 cells up to 200 uM after 48 hrs by sulforhodamine B assay; assay type: functional, cell-based; summary of the method: as §1
EL4 [12] = experiment: Cytotoxicity against mouse EL4 cells up to 200 uM after 48 hrs by sulforhodamine B assay; assay type: functional, cell-based; summary of the method: as §1

| SMILES | pIC50 (PC-3 [1]) | inhibition at 1230 µM [2] | pIC50 [3] | inhibition at 1230 µM [4] | pIC50 (MCF7 [5]) | pIC50 (EL4 [6]) | pIC50 [7] | Activity [8] | Activity (MCF7 [9]) | Activity [10] | Activity (PC-3 [11]) | Activity (EL4 [12]) |
| --- | --- | --- | --- | --- | --- | --- | --- | --- | --- | --- | --- | --- |
| CC1(C)C[C@@H]2OC(=O)[C@H](Cc3c[nH]c4ccccc34)N=C2[C@@]23C(=O)OC4OCC(=CC[C@@H]12)[C@H]43 (stereo partly specified) | 4.87 | 20% | < 2.91 | 41% | 5.17 | 5.40 | < 2.91 | – | – | – | – | – |
| CC(=O)O[C@H]1C(=O)[C@@]2(C)[C@H]([C@H](OC(=O)c3ccccc3)[C@]3(O)C[C@H](OC(=O)[C@H](O)[C@@H](NC(=O)c4ccccc4)c4ccccc4)C(C)=C1C3(C)C)[C@]1(OC(C)=O)CO[C@@H]1C[C@@H]2O [PACLITAXEL] | – | – | – | – | – | 5.77 | – | – | – | – | – | – |
| CN(Cc1cnc2nc(N)nc(N)c2n1)c1ccc(C(=O)N[C@@H](CCC(=O)O)C(=O)O)cc1 [METHOTREXATE] | – | – | – | – | – | 5.29 | – | – | – | – | – | – |
| CC1(C)C[C@@H]2OC(=O)[C@@H](Cc3ccccc3)N=C2[C@@]23C(=O)OC4OCC(=CC[C@@H]12)[C@H]43 (stereo partly specified) | – | – | – | – | – | – | – | Non-toxic | inactive | Non-toxic | inactive | inactive |
| CC1(C)C[C@@H]2OC(=O)[C@H](Cc3ccccc3)N=C2[C@@]23C(=O)OC4OCC(=CC[C@@H]12)[C@H]43 (stereo partly specified) | 4.83 | 22% | < 2.91 | 30% | 5.31 | 5.43 | < 2.91 | – | – | – | – | – |
| C/C=C(/C)C(=O)O[C@H]1C(C)=C2[C@H]([C@@H]1OC(=O)CCCCCCC)[C@@](C)(OC(C)=O)C[C@H](OC(=O)CCC)[C@@]1(O)[C@H]2OC(=O)[C@@]1(C)O [THAPSIGARGIN] | 5.62 | – | 5.70 | – | 5.57 | 5.85 | 5.62 | – | – | – | – | – |
